This passage reports GI50 results from publication PMC7548052 (Molecular Diversity, 2020).

Common to all, as to type: cell-based
One test concerns K-562. The experiment in a line: Anticancer screening, MTS cell proliferation assay, 72 h. Particulars: Homo sapiens, K562, 72 h. The method in brief: (§1)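 HL-60, K-562, Z-138 and DND-41 suspension cells were seeded at 2500–6000 cells/well directly into wells already containing test compound at seven concentrations (100 to 6.4 × 10−3 µM). After 72 h, MTS reagent was added and absorbance read at 490 nm. GI50 is the concentration giving 50% growth inhibition. Two independent experiments were run, each point at least in triplicate.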

The test system of a further test is DND-41. The description is as above. Particulars: Homo sapiens, DND41, 72 h. Put shortly: as §1
For another test, the system named is MCF-7. The experiment in a line: Anticancer screening, MTT assay, 72 h. Particulars: Homo sapiens, MCF7, 72 h. Put shortly:
(§2)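 Monolayer cultures were kept at 37 °C, 5% CO2 and plated on day 0 at 3 × 10^4 cells/mL (HCT 116, H460) or 5 × 10^4 cells/mL (MCF-7). Test agents were added in ten-fold dilutions (10−8 to 10−4 M) and incubated 72 h. Growth was read by MTT at 570 nm. GI50 is the concentration giving 50% inhibition. Two independent experiments were run, points at least in triplicate.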
Background: Tetrazolium assays rely on reduction of a dye to a coloured formazan, in cell work by metabolically active cells.

In another test the test system is Capan-1. Description: Anticancer screening, MTS cell proliferation assay, 72 h. Conditions: Homo sapiens, CAPAN-1, 72 h. Put shortly: (§3)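 Human solid-tumour lines were grown as monolayers in supplier-recommended media at 37 °C, 5% CO2. LN-229 was seeded at 375 and Capan-1 at 250 cells/well and incubated overnight. Cells were then exposed for 72 h to seven concentrations (100 to 6.4 × 10−3 µM). MTS reagent was added and absorbance read at 490 nm. Two independent experiments were run, each point at least in triplicate.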

The test system of a further test is HCT 116. Description: Anticancer screening, MTT assay, 72 h. Conditions: Homo sapiens, HCT-116, 72 h. The method in brief:
as §2

For another test, the system named is HL-60. Description: Anticancer screening, MTS cell proliferation assay, 72 h. Particulars: Homo sapiens, HL-60, 72 h. The method in brief: as §1
Another test has as its system H460. The experiment in a line: Anticancer screening, MTT assay, 72 h. Conditions: Homo sapiens, NCI-H460, 72 h. Put shortly:
as §2

For the next test, the system named is LN-229. The experiment in a line: Anticancer screening, MTS cell proliferation assay, 72 h. Particulars: Homo sapiens, LN-229, 72 h. The method in brief: as §3
Another test deals with Z-138. Description: Anticancer screening, MTS cell proliferation assay, 72 h. Particulars: Homo sapiens, Z-138, 72 h. Put shortly:
as §1

Where a name gives a salt, the structure may show the parent alone.

`CC(=CC(=O)NCCCCNc1cc(C(F)(F)F)nc2c(C(F)(F)F)cccc12)C(=O)NCCCCNc1cc(C(F)(F)F)nc2c(C(F)(F)F)cccc12` [Compound 15, N,N′-bis(4-{[2,8-bis(trifluoromethyl)quinolin-4-yl]amino}butyl)-2-methylbut-2-enediamide]: the GI50 – broadly, the concentration at which growth is held to half of that of the control – amounted to 8.6 ± 0.3 µM in the test on K-562; 7.9 ± 4.4 µM in the test with DND-41; 0.7 ± 0.2 µM with MCF-7; 2.3 ± 0.3 µM in the test with Capan-1; 2.4 ± 0.4 µM in the test with HCT 116; 2.6 ± 0.2 µM in the test on HL-60. For the same compound, the GI50 in the test with H460 was determined as 3 ± 1 µM; in the test on LN-229, 2.4 ± 0.8 µM; in the test on Z-138, 6.9 ± 1.3 µM.

Take `OC(c1cc(C(F)(F)F)nc2c(C(F)(F)F)cccc12)C1CCCCN1` (stereo not drawn) [MQ, mefloquine hydrochloride, reference compound]: the GI50 came out at 9.4 ± 0.3 µM in the test with K-562; 3.2 ± 0.2 µM in the test with DND-41; 1.3 ± 0.2 µM in the test with MCF-7; 2 ± 0.1 µM in the test with Capan-1; 2 ± 0.1 µM in the test on HCT 116; 5.9 ± 3.2 µM in the test on HL-60. Besides, the GI50 with H460 amounted to 1.5 ± 0.1 µM; in the test with LN-229, 0.1 ± 0.1 µM; in the test with Z-138, 12.6 ± 0.1 µM.

As to `COc1cc(NC(C)CCCN)c2ncccc2c1` (stereo not drawn) [PQ, primaquine diphosphate, reference compound], the GI50 amounted to 43.3 ± 0.1 µM with K-562; 14 ± 1 µM in the test on DND-41; 7 ± 1.5 µM with MCF-7; 9 ± 3.2 µM in the test with Capan-1; 17 ± 1 µM in the test with HCT 116; 7 ± 0.5 µM in the test with HL-60. The GI50 with H460 amounted to 17 ± 3 µM; with LN-229, 9.9 ± 0.4 µM; in the test with Z-138, 10.2 ± 0.5 µM.
